Data taken from ChEMBL document CHEMBL4038284, “Synthesis of novel quinoline-based 4,5-dihydro-1H-pyrazoles as potential anticancer, antifungal, antibacterial and antiprotozoal agents” (Eur J Med Chem, 2017).
The source made the active and inactive calls. The rule behind the calls is not given here.

Columns and labels:
[1] = system: SW-620; assay: Growth inhibition of human SW620 cells at 10 uM incubated for 48 hrs by sulforhodamine B assay; assay type: functional, cell-based
Procedure, shortened: (§1)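 NCI-60 single-dose screen at 10 µM for 48 h. Cells were grown in RPMI-1640 with 5% FBS and 2 mM L-glutamine and preincubated 24 h before compound. Time-zero plates were TCA-fixed at compound addition. After exposure, cells were TCA-fixed, stained with SRB and read at 515 nm. Percentage growth was calculated against time-zero and untreated-control absorbances.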

[2] = system: Klebsiella pneumoniae; assay: Antibacterial activity against ESBL positive Klebsiella pneumoniae ATCC 700603 after 24 hrs by resazurin dye based microdilution assay; assay type: functional; details: Klebsiella pneumoniae, 700603, 24 h
Procedure, shortened: (§2)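 MIC taken as the lowest concentration giving visible inhibition and/or by resazurin (1 mg/mL). Gentamicin was the control. Run in duplicate, repeated at least three times.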

[3] = system: Staphylococcus aureus; assay: Antibacterial activity against vancomycin-intermediate Staphylococcus aureus after 24 hrs by resazurin dye based microdilution assay; assay type: functional; procedure, shortened: as §2
[4] = system: EKVX; assay: Growth inhibition of human EKVX cells at 10 uM incubated for 48 hrs by sulforhodamine B assay; assay type: functional, cell-based
Procedure, shortened: (§3)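 NCI 60-cell-line screen at a single 10 µM dose. Cells in RPMI-1640 with 5% FBS and 2 mM L-glutamine, pre-incubated 24 h, then treated for 48 h at 37 °C. TCA fixation, sulforhodamine B staining, absorbance at 515 nm. Percentage growth calculated against time-zero and untreated controls.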

[5] = system: HT-29; assay: Growth inhibition of human HT-29 cells at 10 uM incubated for 48 hrs by sulforhodamine B assay; assay type: functional, cell-based
Procedure, shortened: (§4)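 NCI 60-line panel, single 10 μM dose. Cells were grown in RPMI-1640 with 5% FBS and 2 mM L-glutamine and pre-incubated 24 h before compound addition (DMSO stock). Exposure was 48 h at 37 °C, 5% CO2. Cells were fixed with cold TCA (10% final), stained with 0.4% SRB, bound dye dissolved in 10 mM Tris base, A515 read. Growth was taken relative to time-zero and untreated control plates.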

[6] = system: HCT-116; assay: Growth inhibition of human HCT116 cells at 10 uM incubated for 48 hrs by sulforhodamine B assay; assay type: functional, cell-based; procedure, shortened: as §3
[7] = system: HCT-15; assay: Growth inhibition of human HCT15 cells at 10 uM incubated for 48 hrs by sulforhodamine B assay; assay type: functional, cell-based; procedure, shortened: as §3
[8] = system: Cryptococcus neoformans; assay: Growth inhibition of Cryptococcus neoformans ATCC 32264 at 3.4 ug/ml incubated for 48 hrs under dark condition by broth microdilution method relative to control; assay type: functional; details: ATCC 32264, 48 h, read-out: GI
[9] = system: Cryptococcus neoformans; assay: Growth inhibition of Cryptococcus neoformans ATCC 32264 at 15.62 ug/ml incubated for 48 hrs under dark condition by broth microdilution method relative to control; assay type: functional; details: ATCC 32264, 48 h, read-out: GI
Procedure, shortened: (§5)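 CLSI M27-A3 broth microdilution in RPMI-1640, DMSO ≤1%. Inoculum 1-5 × 10^3 CFU/mL. Incubated 48 h at 30 °C, dark. % inhibition = 100 − (OD405 test − sterility control)/(OD405 growth control − sterility control), with growth and sterility control wells. Triplicate.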

[10] = system: UO-31; assay: Growth inhibition of human UO31 cells at 10 uM incubated for 48 hrs by sulforhodamine B assay; assay type: functional, cell-based; procedure, shortened: as §1
[11] = system: SR; assay: Growth inhibition of human SR cells at 10 uM incubated for 48 hrs by sulforhodamine B assay; assay type: functional, cell-based; procedure, shortened: as §1
[12] = system: Candida albicans; assay: Growth inhibition of Candida albicans ATCC 10231 at 125 ug/ml incubated for 48 hrs under dark condition by broth microdilution method relative to control; assay type: functional; details: ATCC 10231, 48 h, read-out: GI; procedure, shortened: as §5
[13] = system: MDA-MB-468; assay: Growth inhibition of human MDA-MB-468 cells at 10 uM incubated for 48 hrs by sulforhodamine B assay; assay type: functional, cell-based; procedure, shortened: as §4
[14] = system: IGROV-1; assay: Growth inhibition of human IGROV1 cells at 10 uM incubated for 48 hrs by sulforhodamine B assay; assay type: functional, cell-based; procedure, shortened: as §4
[15] = system: Candida albicans; assay: Growth inhibition of Candida albicans ATCC 10231 at 62.5 ug/ml incubated for 48 hrs under dark condition by broth microdilution method relative to control; assay type: functional; details: ATCC 10231, 48 h, read-out: GI; procedure, shortened: as §5
[16] = system: RXF 393; assay: Growth inhibition of human RXF393 cells at 10 uM incubated for 48 hrs by sulforhodamine B assay; assay type: functional, cell-based; procedure, shortened: as §4
[17] = system: OVCAR-8; assay: Growth inhibition of human OVCAR8 cells at 10 uM incubated for 48 hrs by sulforhodamine B assay; assay type: functional, cell-based; procedure, shortened: as §4
[18] = system: SK-OV-3; assay: Growth inhibition of human SKOV3 cells at 10 uM incubated for 48 hrs by sulforhodamine B assay; assay type: functional, cell-based; procedure, shortened: as §1
[19] = system: M14; assay: Growth inhibition of human M14 cells at 10 uM incubated for 48 hrs by sulforhodamine B assay; assay type: functional, cell-based; procedure, shortened: as §4
[20] = system: HOP-92; assay: Growth inhibition of human HOP92 cells at 10 uM incubated for 48 hrs by sulforhodamine B assay; assay type: functional, cell-based; procedure, shortened: as §4
[21] = system: SK-MEL-2; assay: Growth inhibition of human SK-MEL-2 cells at 10 uM incubated for 48 hrs by sulforhodamine B assay; assay type: functional, cell-based; procedure, shortened: as §1
[22] = system: DU-145; assay: Growth inhibition of human DU145 cells at 10 uM incubated for 48 hrs by sulforhodamine B assay; assay type: functional, cell-based; procedure, shortened: as §3
[23] = system: UACC-257; assay: Growth inhibition of human UACC257 cells at 10 uM incubated for 48 hrs by sulforhodamine B assay; assay type: functional, cell-based; procedure, shortened: as §1
[24] = system: Cryptococcus neoformans; assay: Growth inhibition of Cryptococcus neoformans ATCC 32264 at 31.25 ug/ml incubated for 48 hrs under dark condition by broth microdilution method relative to control; assay type: functional; details: ATCC 32264, 48 h, read-out: GI; procedure, shortened: as §5
[25] = system: PC-3; assay: Growth inhibition of human PC3 cells at 10 uM incubated for 48 hrs by sulforhodamine B assay; assay type: functional, cell-based; procedure, shortened: as §4
[26] = system: NCI-H322M; assay: Growth inhibition of human NCI-H322M cells at 10 uM incubated for 48 hrs by sulforhodamine B assay; assay type: functional, cell-based; procedure, shortened: as §4
[27] = system: Hs-578T; assay: Growth inhibition of human Hs578T cells at 10 uM incubated for 48 hrs by sulforhodamine B assay; assay type: functional, cell-based; procedure, shortened: as §4
[28] = system: NCI-H460; assay: Growth inhibition of human NCI-H460 cells at 10 uM incubated for 48 hrs by sulforhodamine B assay; assay type: functional, cell-based; procedure, shortened: as §4
[29] = system: NCI-H226; assay: Growth inhibition of human NCI-H226 cells at 10 uM incubated for 48 hrs by sulforhodamine B assay; assay type: functional, cell-based; procedure, shortened: as §4
[30] = system: A549; assay: Growth inhibition of human A549/ATCC cells at 10 uM incubated for 48 hrs by sulforhodamine B assay; assay type: functional, cell-based; procedure, shortened: as §3
[31] = system: A498; assay: Growth inhibition of human A498 cells at 10 uM incubated for 48 hrs by sulforhodamine B assay; assay type: functional, cell-based; procedure, shortened: as §3
[32] = system: Candida albicans; assay: Growth inhibition of Candida albicans ATCC 10231 at 7.8 ug/ml incubated for 48 hrs under dark condition by broth microdilution method relative to control; assay type: functional; details: ATCC 10231, 48 h, read-out: GI; procedure, shortened: as §5
[33] = system: HCC 2998; assay: Growth inhibition of human HCC2998 cells at 10 uM incubated for 48 hrs by sulforhodamine B assay; assay type: functional, cell-based; procedure, shortened: as §3
[34] = system: Staphylococcus aureus; assay: Antibacterial activity against methicillin-sensitive Staphylococcus aureus ATCC 25923 after 24 hrs by resazurin dye based microdilution assay; assay type: functional; details: ATCC 25923, 24 h; procedure, shortened: as §2
[35] = system: OVCAR-4; assay: Growth inhibition of human OVCAR4 cells at 10 uM incubated for 48 hrs by sulforhodamine B assay; assay type: functional, cell-based; procedure, shortened: as §4
[36] = system: Cryptococcus neoformans; assay: Growth inhibition of Cryptococcus neoformans ATCC 32264 at 250 ug/ml incubated for 48 hrs under dark condition by broth microdilution method relative to control; assay type: functional; details: ATCC 32264, 48 h, read-out: GI; procedure, shortened: as §5

| SMILES | growth inhibition (GI) [1] | MIC [2] | MIC [3] | growth inhibition (GI) [4] | growth inhibition (GI) [5] | growth inhibition (GI) [6] | growth inhibition (GI) [7] | inhibition of growth at 3.4 µg/mL [8] | inhibition of growth at 15.62 µg/mL [9] | growth inhibition (GI) [10] | growth inhibition (GI) [11] | inhibition of growth at 125 µg/mL [12] | growth inhibition (GI) [13] | growth inhibition (GI) [14] | inhibition of growth at 62.5 µg/mL [15] | growth inhibition (GI) [16] | growth inhibition (GI) [17] | growth inhibition (GI) [18] | growth inhibition (GI) [19] | growth inhibition (GI) [20] | other results |
| --- | --- | --- | --- | --- | --- | --- | --- | --- | --- | --- | --- | --- | --- | --- | --- | --- | --- | --- | --- | --- | --- |
| COc1cc(C2=NN(c3ccc(Cl)cc3)C(c3cccc(Nc4ccnc5cc(Cl)ccc45)c3)C2)cc(OC)c1OC (configuration not stated) | inactive | > 1000 µg/mL | > 1000 µg/mL | inactive | inactive | inactive | inactive | 8.08% | 12.2% | inactive | inactive | 16.7% | inactive | inactive | 12.2% | inactive | inactive | inactive | inactive | inactive | growth inhibition (GI) [21]: inactive; growth inhibition (GI) [22]: inactive; growth inhibition (GI) [23]: inactive; inhibition of growth at 31.25 µg/mL [24]: 12.5%; growth inhibition (GI) [25]: inactive; growth inhibition (GI) [26]: inactive; growth inhibition (GI) [27]: inactive; growth inhibition (GI) [28]: inactive; growth inhibition (GI) [29]: inactive; growth inhibition (GI) [30]: inactive; growth inhibition (GI) [31]: inactive; inhibition of growth at 7.8 µg/mL [32]: 4.21%; growth inhibition (GI) [33]: inactive; MIC [34]: > 1000 µg/mL; growth inhibition (GI) [35]: inactive; inhibition of growth at 250 µg/mL [36]: 21.7% |
| Clc1ccc(C2=NN(c3ccccc3)C(c3cccc(Nc4ccnc5cc(Cl)ccc45)c3)C2)cc1 (configuration not stated) | inactive | > 1000 µg/mL | > 1000 µg/mL | inactive | inactive | inactive | inactive | 0% | 0% | inactive | inactive | 8.35% | inactive | inactive | 7.77% | inactive | inactive | inactive | inactive | inactive | growth inhibition (GI) [21]: inactive; growth inhibition (GI) [22]: inactive; growth inhibition (GI) [23]: inactive; inhibition of growth at 31.25 µg/mL [24]: 0%; growth inhibition (GI) [25]: inactive; growth inhibition (GI) [26]: inactive; growth inhibition (GI) [27]: inactive; growth inhibition (GI) [28]: inactive; growth inhibition (GI) [29]: inactive; growth inhibition (GI) [30]: inactive; growth inhibition (GI) [31]: inactive; inhibition of growth at 7.8 µg/mL [32]: 3.8%; growth inhibition (GI) [33]: inactive; MIC [34]: > 1000 µg/mL; growth inhibition (GI) [35]: inactive; inhibition of growth at 250 µg/mL [36]: 19.8% |
